Test results reported in ChEMBL document CHEMBL4706565, “Anti-glioma effects of 2-aminothiophene-3-carboxamide derivatives, ANO1 channel blockers” (Eur J Med Chem, 2020).
Calls of active or inactive are those of the source. No cut-off for these calls is given here.

Experiments:
[1] = test system: U-251; assay: Inhibition of cell invasion in human U251 cells at 10 uM incubated for 48 hrs by Boyden chamber method; format: functional
Summary of the method: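 Boyden chamber invasion: U251 cells serum-starved 24 h, then 2.5×10^5 cells seeded in 8-μm ECMatrix-coated transwells. Treated with compound at 1 or 10 μM for 48 h at 37 °C. Invasion ratio from relative fluorescence.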

[2] = test system: U-251; assay: Inhibition of anchorage-independent colony formation in human U251 cells at 100 uM incubated for 14 days by crystal violet staining based soft agar colony formation assay; format: functional; details: time 14.0 day
Summary of the method: (§1)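 Soft agar assay: 2.0×10^3 U251 cells in complete medium with 0.3% agar over a 0.6% bottom agar layer. Treated with compounds at 1-100 μM for 14 days, 37 °C, 5% CO2. Colonies stained with crystal violet for 24 h, whole wells photographed and colonies counted against DMSO control; n = 3.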

[3] = test system: U-87 MG; assay: Antiproliferative activity against human U87MG cells overexpressing ANO1 assessed as reduction in cell viability at 100 uM measured after 72 hrs by Celltiter-glo assay; format: functional, U-87MG ATCC
Summary of the method: (§2)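 5.0×10^3 cells/well seeded, overnight, then compounds added as 1:4 serial dilutions in DMSO; viability read after 72 h with CellTiter-Glo luminescence. GI50 from fitted dose-response curves; triplicate wells, SD from three independent experiments. DMEM for U251 and U138, MEM for U87MG, both with 10% FBS and pen/strep, 37 °C, 5% CO2.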

[4] = test system: U138-MG; assay: Antiproliferative activity against human U138 cells overexpressing ANO1 assessed as reduction in cell viability at 100 uM measured after 72 hrs by Celltiter-glo assay; format: functional; summary of the method: as §2
[5] = molecular target: T1, Anoctamin-1 (Mus musculus, UniProt Q8BHY3); assay: Inhibition of GFP-fused mouse ANO1 channel expressed in HEK293A cells assessed as inhibition of ATP-induced channel current amplitude at membrane potential of +80 mV by patch clamp electrophysiology assay; format: cell-based, HEK293-A
T1 sequence (Q8BHY3 whole entry): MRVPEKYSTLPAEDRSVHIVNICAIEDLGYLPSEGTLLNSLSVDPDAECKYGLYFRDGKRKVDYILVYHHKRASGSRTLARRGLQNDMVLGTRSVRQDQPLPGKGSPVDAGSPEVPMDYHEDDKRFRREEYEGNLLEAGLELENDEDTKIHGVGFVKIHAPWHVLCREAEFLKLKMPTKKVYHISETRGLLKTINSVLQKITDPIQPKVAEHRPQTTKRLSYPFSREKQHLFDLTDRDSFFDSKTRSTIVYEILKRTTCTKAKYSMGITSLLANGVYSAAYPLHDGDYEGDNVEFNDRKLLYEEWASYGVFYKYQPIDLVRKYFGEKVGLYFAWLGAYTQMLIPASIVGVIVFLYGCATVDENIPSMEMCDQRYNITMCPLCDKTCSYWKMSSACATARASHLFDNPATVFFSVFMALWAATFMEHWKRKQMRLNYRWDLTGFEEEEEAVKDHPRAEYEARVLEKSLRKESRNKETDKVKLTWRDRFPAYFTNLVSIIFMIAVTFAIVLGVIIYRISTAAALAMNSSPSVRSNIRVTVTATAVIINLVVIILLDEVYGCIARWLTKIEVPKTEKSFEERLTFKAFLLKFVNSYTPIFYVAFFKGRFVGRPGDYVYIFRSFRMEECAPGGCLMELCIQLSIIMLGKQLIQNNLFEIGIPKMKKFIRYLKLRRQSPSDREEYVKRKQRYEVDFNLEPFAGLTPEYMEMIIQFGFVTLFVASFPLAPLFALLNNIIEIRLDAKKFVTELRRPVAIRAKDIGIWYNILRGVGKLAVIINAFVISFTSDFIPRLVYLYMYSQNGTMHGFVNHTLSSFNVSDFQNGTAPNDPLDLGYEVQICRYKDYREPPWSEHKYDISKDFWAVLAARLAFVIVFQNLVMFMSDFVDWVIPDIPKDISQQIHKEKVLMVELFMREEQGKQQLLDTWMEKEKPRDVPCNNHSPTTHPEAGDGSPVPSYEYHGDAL
Summary of the method: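 Whole-cell recording at room temperature in HEK293A cells transfected with GFP-mANO1, GFP-mANO2 or GFP-mTTYH1. 1 s ramps from +80 to -80 mV, holding potential -10 mV. For ANO1/ANO2: pipette CsCl 146 mM with Ca-EGTA-NMDG, pH 7.3; bath NaCl-based, pH 7.3. For TTYH1: Tris-aspartate pipette (pH 7.2) and Tris-HCl bath (pH 7.4), with […] and BaCl2 added to block K+ channels, and hypotonic (220 mOsm/kg) bath. Washout recordings assessed reversibility.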

[6] = molecular target: T2, Anoctamin-1 (Homo sapiens, UniProt Q5XXA6); assay: Inhibition of human ANO1 channel expressed in HEK293 cells incubated for 10 mins by FLIPR assay; format: cell-based
T2 sequence (Q5XXA6 whole entry): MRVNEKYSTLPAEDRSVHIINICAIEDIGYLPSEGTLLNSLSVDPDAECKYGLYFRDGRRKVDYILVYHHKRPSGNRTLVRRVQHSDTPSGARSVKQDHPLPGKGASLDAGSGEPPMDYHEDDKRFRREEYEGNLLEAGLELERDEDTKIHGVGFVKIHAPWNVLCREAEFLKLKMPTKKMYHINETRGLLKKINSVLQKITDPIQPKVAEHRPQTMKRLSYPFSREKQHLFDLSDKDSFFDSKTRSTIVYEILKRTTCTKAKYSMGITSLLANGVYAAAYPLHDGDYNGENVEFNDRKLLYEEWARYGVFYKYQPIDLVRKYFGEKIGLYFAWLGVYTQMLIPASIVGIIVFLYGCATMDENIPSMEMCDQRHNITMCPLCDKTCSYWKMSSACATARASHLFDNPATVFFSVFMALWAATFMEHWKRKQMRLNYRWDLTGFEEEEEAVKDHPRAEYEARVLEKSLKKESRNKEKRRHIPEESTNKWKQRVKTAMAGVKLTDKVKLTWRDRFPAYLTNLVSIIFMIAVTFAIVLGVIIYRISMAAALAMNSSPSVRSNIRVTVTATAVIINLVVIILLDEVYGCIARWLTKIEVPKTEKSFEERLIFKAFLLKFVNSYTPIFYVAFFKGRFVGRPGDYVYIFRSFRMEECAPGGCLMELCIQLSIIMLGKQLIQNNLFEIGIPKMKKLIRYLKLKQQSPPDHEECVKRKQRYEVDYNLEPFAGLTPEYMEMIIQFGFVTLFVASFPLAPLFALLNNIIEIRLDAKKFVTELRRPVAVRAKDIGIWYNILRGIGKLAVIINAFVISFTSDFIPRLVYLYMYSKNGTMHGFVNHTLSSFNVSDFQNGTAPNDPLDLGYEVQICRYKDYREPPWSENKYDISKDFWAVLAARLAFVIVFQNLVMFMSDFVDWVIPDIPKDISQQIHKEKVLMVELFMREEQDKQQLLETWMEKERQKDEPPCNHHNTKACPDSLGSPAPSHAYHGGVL
Summary of the method: (§3)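 HEK293 cells expressing human ANO1, 50,000 cells/well, plated overnight. Loaded with FLIPR Red membrane-potential dye in HEPES-buffered saline (pH 7.4) for 40-60 min at room temperature. Compound added for 10 min at room temperature, final DMSO 0.5%.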

[7] = molecular target: T2, Anoctamin-1; assay: Inhibition of human ANO1 expressed in FRT cells assessed as inhibition of ATP-induced channel current treated 20 mins prior to ATP challenge and measured by pacth-clamp technique; format: cell-based
[8] = test system: U-251; assay: Inhibition of cell migration in human U251 cells at 10 uM incubated for 18 hrs by wound healing assay; format: functional
Summary of the method: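 U251 monolayer, 2.0×10^5 cells/well, plated overnight, then scratched and washed with PBS. Wound area imaged before and after incubation; migration ratio taken from migrated area. One-way ANOVA.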

[9] = molecular target: T3, Anoctamin-1 (Homo sapiens) (UniProt Q5XXA6); assay: Inhibition of human ANO1 channel expressed in HEK293 cells at 10 uM incubated for 10 mins by FLIPR assay relative to control; format: cell-based; summary of the method: as §3
T3 sequence (whole entry): T2 sequence (Q5XXA6 whole entry)

[10] = Antiproliferative activity against mouse primary astrocytes assessed as reduction in cell viability at 100 uM measured after 72 hrs by Celltiter-Glo luminescent assay; format: cell-based, Astrocyte
Summary of the method: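 Primary astrocytes isolated from adult mouse brain by a previously reported method. 5.0×10^3 cells/well, compound as 1:4 serial DMSO dilutions, CellTiter-Glo viability at 72 h.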

[11] = test system: U-251; assay: Antiproliferative activity against human U251 cells overexpressing ANO1 assessed as reduction in cell viability measured after 72 hrs by Celltiter-glo assay; format: functional; summary of the method: as §2
[12] = test system: U-251; assay: Inhibition of anchorage-independent colony formation in human U251 cells at 10 uM incubated for 14 days by crystal violet staining based soft agar colony formation assay; format: functional, cell-based; details: time 14.0 day; summary of the method: as §1
[13] = test system: U-251; assay: Inhibition of colony formation in human U251 cells at 10 uM incubated for 14 days by crystal violet dye based assay; format: functional; details: time 14.0 day
Summary of the method: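 Colonies stained 24 h with crystal violet in methanol/formaldehyde/PBS, washed, extracted with 10% acetic acid and read at A570 nm. Compared against DMSO control.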

CCc1c(C)nc(SCC(=O)Nc2ncc(-c3ccc(OC)cc3)s2)nc1O
inhibition at 10 µM [1]: 19.2%
inhibition [2]: inactive
inhibition at 100 µM [3]: < 50%
inhibition at 100 µM [4]: < 50%
IC50 [5]: 2740 nM
IC50 [6]: 2600 nM
IC50 [7]: 1100 nM
inhibition at 10 µM [8]: 26.5%
inhibition [9]: 63.9%
inhibition at 72 h, 100 µM [10]: < 50%
GI50 [11]: 79300 nM
inhibition [12]: inactive
inhibition [13]: inactive
